From ChEMBL document CHEMBL2311390, “Synthesis and preliminary evaluation of pharmacological properties of some piperazine derivatives of xanthone” (Bioorg Med Chem, 2013)
Blank lines part the entries; values can stand above or below the molecule they belong to.

Assays:
Rattus norvegicus [1] = test: Hypotensive activity in normotensive Wistar rat assessed as reduction of systolic blood pressure at 0.1 to 5 mg/kg, iv; format: functional, Artery; parameters: scale not given: the % may be the effect or the level left; conditions: dose mg/kg 0.1-5
Outline: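 Male normotensive Wistar rats were anaesthetised with thiopental 75 mg/kg ip. The right carotid artery was cannulated with heparinised saline for pressure recording. After 5 min of stabilisation, compound was injected into the tail vein at 1 mL/kg. Systolic and diastolic pressure were followed up to 60 min. Data are means ± SEM of 5–6 rats, analysed by one-way ANOVA.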

Rattus norvegicus [2] = test: Cardiotoxicity in Wistar rat assessed as PQ interval at 10 mg/kg, iv after 10 mins by ECG analysis; format: toxicity, organism-based; parameters: dose 10 mg/kg, route intravenous; conditions: in vivo
Rattus norvegicus [3] = test: Cardiotoxicity in Wistar rat assessed as hear beats per min at 10 mg/kg, iv after 15 mins by ECG analysis; format: toxicity, organism-based; parameters: dose 10 mg/kg, route intravenous; conditions: in vivo, 0.25 h
Outline: (§1)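 Male normotensive Wistar rats, 170–350 g, six per group. Compound given iv at a constant volume of 1 mL/kg. ECG was recorded just before dosing and at 1, 5 and 15 min after. PQ, QRS and QT intervals and heart rate were read from the trace. Groups were compared by one-way ANOVA.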

Rattus norvegicus [4] = test: Cardiotoxicity in Wistar rat assessed as hear beats per min at 10 mg/kg, iv after 5 mins by ECG analysis; format: toxicity, organism-based; parameters: dose 10 mg/kg, route intravenous; conditions: in vivo; outline: as §1
[5] = target: T1, Adrenergic receptor alpha-1 (Rattus norvegicus, UniProt P15823+P23944+P43140); test: Displacement of [3H]-prazosin from alpha1-adrenergic receptor in rat cerebral cortex by liquid scintillation counting; format: tissue-based
T1 sequence (P15823 whole entry): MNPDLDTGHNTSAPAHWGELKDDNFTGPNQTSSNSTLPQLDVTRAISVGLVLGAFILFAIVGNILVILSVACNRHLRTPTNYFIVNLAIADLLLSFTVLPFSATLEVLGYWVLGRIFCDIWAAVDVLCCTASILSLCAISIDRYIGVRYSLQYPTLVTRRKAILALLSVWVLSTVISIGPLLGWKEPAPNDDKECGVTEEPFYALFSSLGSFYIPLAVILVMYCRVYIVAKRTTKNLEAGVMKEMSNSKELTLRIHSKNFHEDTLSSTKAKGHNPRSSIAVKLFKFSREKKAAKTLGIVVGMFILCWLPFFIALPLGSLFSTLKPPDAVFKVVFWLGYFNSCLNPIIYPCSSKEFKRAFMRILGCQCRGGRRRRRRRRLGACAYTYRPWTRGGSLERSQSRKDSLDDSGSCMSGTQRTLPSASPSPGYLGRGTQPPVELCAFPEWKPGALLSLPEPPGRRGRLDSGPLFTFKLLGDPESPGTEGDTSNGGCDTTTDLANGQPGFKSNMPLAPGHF
T1 sequence (P23944 whole entry): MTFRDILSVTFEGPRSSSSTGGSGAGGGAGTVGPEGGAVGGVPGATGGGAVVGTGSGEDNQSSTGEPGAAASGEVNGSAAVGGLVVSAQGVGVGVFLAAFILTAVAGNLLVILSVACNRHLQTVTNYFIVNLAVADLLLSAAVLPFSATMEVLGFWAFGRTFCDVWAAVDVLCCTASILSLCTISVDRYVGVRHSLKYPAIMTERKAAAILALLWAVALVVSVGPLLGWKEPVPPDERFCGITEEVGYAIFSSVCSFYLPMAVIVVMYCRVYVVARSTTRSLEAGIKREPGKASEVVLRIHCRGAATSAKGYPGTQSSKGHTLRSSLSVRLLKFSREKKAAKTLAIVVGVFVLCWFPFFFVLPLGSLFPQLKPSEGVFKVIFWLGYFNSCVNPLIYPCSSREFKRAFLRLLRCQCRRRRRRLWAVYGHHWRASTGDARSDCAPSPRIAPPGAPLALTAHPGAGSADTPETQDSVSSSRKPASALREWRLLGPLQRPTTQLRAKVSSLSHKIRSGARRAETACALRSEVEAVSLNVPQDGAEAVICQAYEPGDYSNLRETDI
T1 sequence (P43140 whole entry): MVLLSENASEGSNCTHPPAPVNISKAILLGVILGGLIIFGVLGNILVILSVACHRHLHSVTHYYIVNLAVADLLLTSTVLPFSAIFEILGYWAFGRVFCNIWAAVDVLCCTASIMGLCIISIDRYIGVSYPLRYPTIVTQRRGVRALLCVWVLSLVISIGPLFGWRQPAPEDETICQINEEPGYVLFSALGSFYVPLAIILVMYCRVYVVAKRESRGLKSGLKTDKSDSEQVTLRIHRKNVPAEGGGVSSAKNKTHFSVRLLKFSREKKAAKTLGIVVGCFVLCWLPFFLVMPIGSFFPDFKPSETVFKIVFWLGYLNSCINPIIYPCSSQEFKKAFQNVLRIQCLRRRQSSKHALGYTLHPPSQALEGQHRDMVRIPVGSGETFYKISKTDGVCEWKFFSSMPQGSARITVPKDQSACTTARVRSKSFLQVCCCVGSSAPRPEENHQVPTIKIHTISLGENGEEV
Outline: (§2)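 Rat cerebral cortex was homogenised in ice-cold 50 mM Tris-HCl pH 7.6 and spun at 20,000 g for 20 min at 0–4 °C, then washed once. Radioligands: [3H]prazosin 0.2 nM for α1, [3H]clonidine 2 nM for α2, [3H]CGP-12177 0.2 nM for β1. Test compounds were run at 7–8 concentrations from 10^-11 to 10^-4 M. Nonspecific binding was defined with phentolamine (α1), clonidine (α2) or propranolol (β1). Counting was by liquid scintillation, in duplicate. Ki was derived by Cheng–Prusoff from 2–3 experiments.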

Rattus norvegicus [6] = test: Cardiotoxicity in Wistar rat assessed as QRS interval at 10 mg/kg, iv after 15 mins by ECG analysis; format: toxicity, organism-based; parameters: dose 10 mg/kg, route intravenous; conditions: in vivo, 0.25 h; outline: as §1
[7] = Displacement of [3H]CGP-12177 from beta1-adrenergic receptor in rat cerebral cortex by liquid scintillation counting; format: tissue-based; outline: as §2
Rattus norvegicus [8] = test: Cardiotoxicity in Wistar rat assessed as QT interval at 10 mg/kg, iv after 10 mins by ECG analysis; format: toxicity, organism-based; parameters: dose 10 mg/kg, route intravenous; conditions: in vivo
Rattus norvegicus [9] = test: Cardiotoxicity in Wistar rat assessed as hear beats per min at 10 mg/kg, iv after 10 mins by ECG analysis; format: toxicity, organism-based; parameters: dose 10 mg/kg, route intravenous; conditions: in vivo
Rattus norvegicus [10] = test: Cardiotoxicity in Wistar rat assessed as QRS interval at 10 mg/kg, iv after 10 mins by ECG analysis; format: toxicity, organism-based; parameters: dose 10 mg/kg, route intravenous; conditions: in vivo
Rattus norvegicus [11] = test: Cardiotoxicity in Wistar rat assessed as QT interval at 10 mg/kg, iv after 15 mins by ECG analysis; format: toxicity, organism-based; parameters: dose 10 mg/kg, route intravenous; conditions: in vivo, 0.25 h; outline: as §1
Rattus norvegicus [12] = test: Cardiotoxicity in Wistar rat assessed as PQ interval at 10 mg/kg, iv after 15 mins by ECG analysis; format: toxicity, organism-based; parameters: dose 10 mg/kg, route intravenous; conditions: in vivo, 0.25 h; outline: as §1
Rattus norvegicus [13] = test: Cardiotoxicity in Wistar rat assessed as QRS interval at 10 mg/kg, iv after 5 mins by ECG analysis; format: toxicity, organism-based; parameters: dose 10 mg/kg, route intravenous; conditions: in vivo; outline: as §1
Rattus norvegicus [14] = test: Cardiotoxicity in Wistar rat assessed as PQ interval at 10 mg/kg, iv after 5 mins by ECG analysis; format: toxicity, organism-based; parameters: dose 10 mg/kg, route intravenous; conditions: in vivo; outline: as §1
Rattus norvegicus [15] = test: Cardiotoxicity in Wistar rat assessed as QT interval at 10 mg/kg, iv after 5 mins by ECG analysis; format: toxicity, organism-based; parameters: dose 10 mg/kg, route intravenous; conditions: in vivo; outline: as §1
[16] = target: T2, Adrenergic receptor alpha-2 (Rattus norvegicus, UniProt P22086+P19328+P22909); test: Displacement of [3H]clonidine from alpha2-adrenergic receptor in rat cerebral cortex by liquid scintillation counting; format: tissue-based; outline: as §2
T2 sequence (P22086 whole entry): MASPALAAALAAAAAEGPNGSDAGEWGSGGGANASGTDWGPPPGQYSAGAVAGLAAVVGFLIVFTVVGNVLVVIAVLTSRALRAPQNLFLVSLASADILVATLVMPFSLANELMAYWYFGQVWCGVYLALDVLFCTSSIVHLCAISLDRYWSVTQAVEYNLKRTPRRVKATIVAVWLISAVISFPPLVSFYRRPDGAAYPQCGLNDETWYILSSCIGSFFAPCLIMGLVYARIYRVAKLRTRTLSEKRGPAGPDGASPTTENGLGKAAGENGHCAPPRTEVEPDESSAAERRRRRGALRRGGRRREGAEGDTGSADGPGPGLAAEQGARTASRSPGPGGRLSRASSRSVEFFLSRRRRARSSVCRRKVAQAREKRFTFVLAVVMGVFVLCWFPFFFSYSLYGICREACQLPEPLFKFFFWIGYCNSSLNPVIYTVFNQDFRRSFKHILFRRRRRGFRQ
T2 sequence (P19328 whole entry): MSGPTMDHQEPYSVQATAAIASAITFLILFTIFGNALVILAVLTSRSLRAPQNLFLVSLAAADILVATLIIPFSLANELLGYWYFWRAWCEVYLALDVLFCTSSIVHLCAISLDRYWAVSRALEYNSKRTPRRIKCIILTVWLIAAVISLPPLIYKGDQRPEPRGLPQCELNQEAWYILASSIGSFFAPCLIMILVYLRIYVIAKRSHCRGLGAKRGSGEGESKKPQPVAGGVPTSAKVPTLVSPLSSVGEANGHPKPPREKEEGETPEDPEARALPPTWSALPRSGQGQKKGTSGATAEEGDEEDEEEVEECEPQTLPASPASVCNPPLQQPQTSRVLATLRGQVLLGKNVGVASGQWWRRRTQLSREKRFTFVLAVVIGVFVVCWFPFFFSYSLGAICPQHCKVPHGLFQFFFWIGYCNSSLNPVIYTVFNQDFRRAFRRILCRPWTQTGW
T2 sequence (P22909 whole entry): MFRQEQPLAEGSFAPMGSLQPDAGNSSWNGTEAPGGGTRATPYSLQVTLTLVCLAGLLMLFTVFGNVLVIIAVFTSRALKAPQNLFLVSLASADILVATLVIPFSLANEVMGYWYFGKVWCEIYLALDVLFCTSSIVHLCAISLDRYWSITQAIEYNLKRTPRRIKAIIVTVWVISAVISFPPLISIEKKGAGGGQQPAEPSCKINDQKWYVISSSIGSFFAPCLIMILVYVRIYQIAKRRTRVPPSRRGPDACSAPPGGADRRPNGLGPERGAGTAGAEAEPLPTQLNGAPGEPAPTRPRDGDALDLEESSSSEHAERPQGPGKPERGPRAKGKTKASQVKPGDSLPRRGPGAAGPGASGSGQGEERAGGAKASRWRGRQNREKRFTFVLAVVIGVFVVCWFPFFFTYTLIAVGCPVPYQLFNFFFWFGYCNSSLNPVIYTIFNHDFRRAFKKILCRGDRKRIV

Rattus norvegicus [17] = test: Antiarrhythmic activity in iv dosed Wistar rat adrenaline-induced arrhythmia model assessed as reduction of heart-rhythm disturbance administered 15 mins adrenaline-challenge; format: functional; conditions: 0.25 h
Outline: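 Anaesthetised male Wistar rats (thiopental 75 mg/kg ip). Test compound iv at 1 mL/kg, given 15 min before adrenaline 20 µg/kg iv. Activity means no premature beats and inhibition of arrhythmia, judged against a control group. There were three dose groups of six rats. ED50 with confidence limits was calculated by the Litchfield–Wilcoxon method.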

SMILES: CC(C)NCC(O)COc1ccc2c(=O)c3ccccc3oc2c1 (centres undefined)
- Activity (Rattus norvegicus [1]): 7%

- Ki [5]: 1.1 µM
- Ki [7]: 31.6 µM
SMILES: COc1ccc(N2CCN(CCCOc3cccc4c(=O)c5ccccc5oc34)CC2)cc1.Cl
- Activity (Rattus norvegicus [2]): 43.7 ms
- Activity (Rattus norvegicus [3]): 311.4 bpm
- Activity (Rattus norvegicus [4]): 323 bpm
- Activity (Rattus norvegicus [6]): 24.2 ms
- Activity (Rattus norvegicus [8]): 80.2 ms
- Activity (Rattus norvegicus [9]): 317.4 bpm
- Activity (Rattus norvegicus [10]): 23.6 ms
- Activity (Rattus norvegicus [11]): 82.4 ms
- Activity (Rattus norvegicus [12]): 43.7 ms
- Activity (Rattus norvegicus [13]): 22.8 ms
- Activity (Rattus norvegicus [14]): 43.5 ms
- Activity (Rattus norvegicus [15]): 79.4 ms

- Ki [5]: 0.082 µM
- Ki [7]: 4.5 µM
- Ki [16]: 5.5 µM
SMILES: COc1ccccc1N1CCN(CCCOc2cccc3c(=O)c4ccc(Cl)cc4oc23)CC1.Cl

SMILES: COc1ccccc1OCCNCC(O)COc1cccc2[nH]c3ccccc3c12 (centres undefined) [CARVEDILOL]
- ED50 (Rattus norvegicus [17]): 0.25 mg/kg
